Measurements taken from publication PMC12155403 (RSC Medicinal Chemistry, 2025).

Tests used:
[1] = test system: MOLT-4 cells; assay: MOLT-4 cell viability; assay type: cell-based; conditions: for IC50: Homo sapiens, MOLT-4, 48 h, read-out: IC50 (MOLT-4 cells)
Procedure, shortened: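 MOLT-4 (T-ALL) cells, STR-profiled and mycoplasma-negative, were kept at 37 °C in 5% CO2. Between […] and 1 × 10^5 suspension cells were seeded per well and exposed to test compound for 48 h or 72 h. Viability was read with tetrazolium MTS reagent, and IC50 values were calculated from the viability data.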

[2] = test system: NCI-H146 cells; conditions: read-out: IC50 (NCI-H146 cells); NCI-H146 SCLC cells; earlier work; cited from earlier work
[3] = test system: PARP and caspase-3 cleavage; assay: Western blot of cleaved PARP and cleaved caspase-3 in MOLT-4 cells; assay type: cell-based; conditions: 16 h
Procedure, shortened: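 MOLT-4 cells were treated for 16 h across a concentration series. Lysates were immunoblotted (4–20% Tris-glycine gels, PVDF, 5% milk/TBST block, primary antibody overnight at 4 °C, HRP secondary, ECL) for cleaved PARP and cleaved caspase-3. Full-length PARP was detected by stripping and reprobing the membrane. Bands were normalised to β-actin.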

[4] = test system: MOLT-4 xenograft; assay: MOLT-4 T-ALL xenograft mouse model; assay type: in vivo; conditions: 1.5 mg kg−1, Q4D, i.p., MOLT-4 xenograft mice
Procedure, shortened: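 MOLT-4 cells (5 × 10^6) in RPMI:Matrigel 1:1 were implanted s.c. in the right flank of 5-week-old CB-17 SCID mice. At mean tumour ~150 mm3, mice were randomised (n = 6 per group) to vehicle or 1.5 mg kg−1 i.p. every 4 days. The vehicle was 50% Phosal 50 PG, 45% Miglyol 810 N and 5% polysorbate 80. Calipers were used twice weekly, volume = (L × W2) × 0.5.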

[5] = test system: human platelets; assay: Human platelet viability assay; assay type: cell-based
[6] = target: T1, Bcl-xL (Homo sapiens, UniProt Q07817); assay: Bcl-xL levels in human platelets; assay type: cell-based; conditions: 48 h
[7] = test system: SCLC cell lines; assay: Viability of a panel of SCLC cell lines; assay type: cell-based; conditions: 72 h
Procedure, shortened: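 SCLC lines came from the NCI-Navy Medical Oncology supply, with H146 from ATCC. Stocks were STR-profiled and mycoplasma-negative, kept at 37 °C and 5% CO2.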

[8] = target: T1, Bcl-xL; assay: Bcl-xL degradation in MOLT-4 cells; assay type: cell-based
Procedure, shortened: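 MOLT-4 cells (RPMI 1640, 10% FBS, 1% penicillin–streptomycin, 37 °C, 5% CO2) were treated for 16 h across a concentration series, or at 100 nM over a time course. Where stated, cells had 1 μM MG-132 pretreatment for 2 h. Lysates were run on 4–20% Tris-glycine gels and blotted to PVDF, with ECL detection. Band densities were normalised to β-actin, three independent experiments, mean ± SD.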

[9] = test system: platelets; assay: In vivo platelet toxicity assay; conditions: single dose 1.5 mg kg−1, i.p., mice

T1 sequence (Q07817 whole entry): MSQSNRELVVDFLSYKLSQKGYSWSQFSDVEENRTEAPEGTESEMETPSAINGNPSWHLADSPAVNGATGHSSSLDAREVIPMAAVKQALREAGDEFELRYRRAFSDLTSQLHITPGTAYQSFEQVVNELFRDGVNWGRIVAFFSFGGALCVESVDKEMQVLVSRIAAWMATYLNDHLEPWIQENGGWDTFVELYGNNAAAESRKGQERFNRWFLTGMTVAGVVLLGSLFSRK

| Structure (SMILES) | IC50 [1] | further results |
| --- | --- | --- |
| CC1(C)CCC(c2ccc(Cl)cc2)=C(CN2CCN(c3ccc(C(=O)NS(=O)(=O)c4ccc(N[C@H](CCN(CCOCCOCCOCCNc5cccc6c5C(=O)N(C5CCC(=O)NC5=O)C6=O)C5CCC5)CSc5ccccc5)c(S(=O)(=O)C(F)(F)F)c4)cc3)CC2)C1 (stereo partly shown) [1e] | 0.33 µM |  |
| CN(CCOCCOCCOCC#Cc1cccc2c1C(=O)N(C1CCC(=O)NC1=O)C2=O)CC[C@H](CSc1ccccc1)Nc1ccc(S(=O)(=O)NC(=O)c2ccc(N3CCN(CC4=C(c5ccc(Cl)cc5)CCC(C)(C)C4)CC3)cc2)cc1S(=O)(=O)C(F)(F)F (stereo partly shown) [2b] | 0.0052 µM | fold increase in potency against MOLT-4 cells compared to 2a ([1]; vs 2a): 2 fold |
| CN(CCOCCOCCN1CCN(c2cccc3c2C(=O)N(C2CCC(=O)NC2=O)C3=O)CC1)CC[C@H](CSc1ccccc1)Nc1ccc(S(=O)(=O)NC(=O)c2ccc(N3CCN(CC4=C(c5ccc(Cl)cc5)CCC(C)(C)C4)CC3)cc2)cc1S(=O)(=O)C(F)(F)F (stereo partly shown) [2d] | 0.0106 µM | fold weaker cellular activity than 2b ([1]; vs 2b, MOLT-4 cells): 2 fold |
| CN(CCOCCOCCOCC#Cc1cccc2c1CN(C1CCC(=O)NC1=O)C2=O)CC[C@H](CSc1ccccc1)Nc1ccc(S(=O)(=O)NC(=O)c2ccc(N3CCN(CC4=C(c5ccc(Cl)cc5)CCC(C)(C)C4)CC3)cc2)cc1S(=O)(=O)C(F)(F)F (stereo partly shown) [4a] | 0.0041 µM |  |
| CC1(C)CCC(c2ccc(Cl)cc2)=C(CN2CCN(c3ccc(C(=O)NS(=O)(=O)c4ccc(N[C@H](CCN(CCOCCOCCOCCNc5cccc6c5C(=O)N(C5CCC(=O)NC5=O)C6=O)C5COC5)CSc5ccccc5)c(S(=O)(=O)C(F)(F)F)c4)cc3)CC2)C1 (stereo partly shown) [1f] | 0.397 µM |  |
| CN(CCOCCOCCOCC#Cc1ccc2c(c1)CN(C1CCC(=O)NC1=O)C2=O)CC[C@H](CSc1ccccc1)Nc1ccc(S(=O)(=O)NC(=O)c2ccc(N3CCN(CC4=C(c5ccc(Cl)cc5)CCC(C)(C)C4)CC3)cc2)cc1S(=O)(=O)C(F)(F)F (stereo partly shown) [5a] | 0.0021 µM |  |
| CC1(C)CCC(c2ccc(Cl)cc2)=C(CN2CCN(c3ccc(C(=O)NS(=O)(=O)c4ccc(N[C@H](CCN(CCOCCOCCOCCNc5cccc6c5C(=O)N(C5CCC(=O)NC5=O)C6=O)CC5CCC5)CSc5ccccc5)c(S(=O)(=O)C(F)(F)F)c4)cc3)CC2)C1 (stereo partly shown) [1g] | 0.326 µM |  |
| CN(CCOCCOCCN1CCC(CCc2cccc3c2C(=O)N(C2CCC(=O)NC2=O)C3=O)CC1)CC[C@H](CSc1ccccc1)Nc1ccc(S(=O)(=O)NC(=O)c2ccc(N3CCN(CC4=C(c5ccc(Cl)cc5)CCC(C)(C)C4)CC3)cc2)cc1S(=O)(=O)C(F)(F)F (stereo partly shown) [2f] | 0.0455 µM |  |
| CN(CCOCCOCCOCCCc1cccc2c1C(=O)N(C1CCC(=O)NC1=O)C2=O)CC[C@H](CSc1ccccc1)Nc1ccc(S(=O)(=O)NC(=O)c2ccc(N3CCN(CC4=C(c5ccc(Cl)cc5)CCC(C)(C)C4)CC3)cc2)cc1S(=O)(=O)C(F)(F)F (stereo partly shown) [2c] | 0.0062 µM |  |
| Cc1ncsc1-c1ccc([C@H](C)NC(=O)[C@@H]2C[C@@H](O)CN2C(=O)[C@@H](NC(=O)CCCCCC(=O)N2CCN(CC[C@H](CSc3ccccc3)Nc3ccc(S(=O)(=O)NC(=O)c4ccc(N5CCN(CC6=C(c7ccc(Cl)cc7)CCC(C)(C)C6)CC5)cc4)cc3S(=O)(=O)C(F)(F)F)CC2)C(C)(C)C)cc1 [DT2216] |  | IC50 [2]: 0.278 µM |
| CC1(C)CCC(c2ccc(Cl)cc2)=C(CN2CCN(c3ccc(C(=O)NS(=O)(=O)c4ccc(N[C@H](CCN(CCOCCOCCOCCNc5cccc6c5C(=O)N(C5CCC(=O)NC5=O)C6=O)C5CCCCC5)CSc5ccccc5)c(S(=O)(=O)C(F)(F)F)c4)cc3)CC2)C1 (stereo partly shown) [1i] | > 1 µM |  |
| CN(CCOCCOCCOCCCc1ccc2c(c1)C(=O)N(C1CCC(=O)NC1=O)C2=O)CC[C@H](CSc1ccccc1)Nc1ccc(S(=O)(=O)NC(=O)c2ccc(N3CCN(CC4=C(c5ccc(Cl)cc5)CCC(C)(C)C4)CC3)cc2)cc1S(=O)(=O)C(F)(F)F (stereo partly shown) [3b] | 0.0043 µM |  |
| CCN(CCOCCOCCOCCNc1cccc2c1C(=O)N(C1CCC(=O)NC1=O)C2=O)CC[C@H](CSc1ccccc1)Nc1ccc(S(=O)(=O)NC(=O)c2ccc(N3CCN(CC4=C(c5ccc(Cl)cc5)CCC(C)(C)C4)CC3)cc2)cc1S(=O)(=O)C(F)(F)F (stereo partly shown) [1b] | 0.0528 µM |  |
| CC1(C)CCC(c2ccc(Cl)cc2)=C(CN2CCN(c3ccc(C(=O)NS(=O)(=O)c4ccc(N[C@H](CCN(CCOCCOCCOCCNc5cccc6c5C(=O)N(C5CCC(=O)NC5=O)C6=O)C5CC5)CSc5ccccc5)c(S(=O)(=O)C(F)(F)F)c4)cc3)CC2)C1 (stereo partly shown) [1d] | 0.297 µM |  |
| CN(CCOCCOCCN1CCC(C#Cc2cccc3c2C(=O)N(C2CCC(=O)NC2=O)C3=O)CC1)CC[C@H](CSc1ccccc1)Nc1ccc(S(=O)(=O)NC(=O)c2ccc(N3CCN(CC4=C(c5ccc(Cl)cc5)CCC(C)(C)C4)CC3)cc2)cc1S(=O)(=O)C(F)(F)F (stereo partly shown) [2e] | 0.0361 µM | fold reduced activity compared to 2d ([1]; vs 2d, MOLT-4 cells): ~4 fold |
| CC1(C)CCC(c2ccc(Cl)cc2)=C(CN2CCN(c3ccc(C(=O)NS(=O)(=O)c4ccc(N[C@H](CCNCCOCCOCCOCCNc5cccc6c5C(=O)N(C5CCC(=O)NC5=O)C6=O)CSc5ccccc5)c(S(=O)(=O)C(F)(F)F)c4)cc3)CC2)C1 (stereo partly shown) [1a] | 0.0597 µM |  |
| CN(CCOCCOCCOCCCc1cccc2c1CN(C1CCC(=O)NC1=O)C2=O)CC[C@H](CSc1ccccc1)Nc1ccc(S(=O)(=O)NC(=O)c2ccc(N3CCN(CC4=C(c5ccc(Cl)cc5)CCC(C)(C)C4)CC3)cc2)cc1S(=O)(=O)C(F)(F)F (stereo partly shown) [4b] | 0.0045 µM |  |
| CN(CCOCCOCCOCC#Cc1ccc2c(c1)C(=O)N(C1CCC(=O)NC1=O)C2=O)CC[C@H](CSc1ccccc1)Nc1ccc(S(=O)(=O)NC(=O)c2ccc(N3CCN(CC4=C(c5ccc(Cl)cc5)CCC(C)(C)C4)CC3)cc2)cc1S(=O)(=O)C(F)(F)F (stereo partly shown) [3a] | 0.0143 µM | fold reduced potency against MOLT-4 cells compared to 2b ([1]; vs C4-substituted 2b): ~3 fold |
| CC1(C)CCC(c2ccc(Cl)cc2)=C(CN2CCN(c3ccc(C(=O)NS(=O)(=O)c4ccc(N[C@H](CCN5CCOCC5)CSc5ccccc5)c(S(=O)(=O)C(F)(F)F)c4)cc3)CC2)C1 [ABT-263, navitoclax, reference compound] | 0.202 µM |  |
| CN(CCOCCOCCOCCCc1ccc2c(c1)CN(C1CCC(=O)NC1=O)C2=O)CC[C@H](CSc1ccccc1)Nc1ccc(S(=O)(=O)NC(=O)c2ccc(N3CCN(CC4=C(c5ccc(Cl)cc5)CCC(C)(C)C4)CC3)cc2)cc1S(=O)(=O)C(F)(F)F (stereo partly shown) [PZ671] | 0.0013 µM | PARP and caspase-3 cleavage [3]: dose-dependently increased; tumor growth [4]: markedly suppressed the tumor growth; selectivity for MOLT-4 cells over platelets [5]: 25 fold; fold decrease in selectivity for MOLT-4 cells over platelets compared to XZ739 ([5]; vs XZ739): ~5 fold; concentration at which Bcl-xL is degraded in human platelets [6]: above 1 μM; cell killing potency in SCLC cell lines compared to XZ739 [7]: more potent than XZ739; time to almost complete Bcl-xL degradation ([8]; MOLT-4 cells, 100 nM): 4 h; time to significantly reduced Bcl-xL protein levels ([8]; MOLT-4 cells, 100 nM): ≤ 2 h; Bcl-xL degradation after proteasome inhibitor pretreatment ([8]; MOLT-4 cells, pretreatment with 1 μM MG-132 for 2 h): blocked; fold enhanced degradation potency against Bcl-xL compared to XZ739 ([8]; vs XZ739, MOLT-4 cells): ~6 fold; fold improved cellular activity against MOLT-4 cells compared to XZ739 ([1]; vs XZ739, listed as 5b): 8 fold; platelet count recovery [9]: rapid recovery observed from the second day onward |
| CN(CCOCCOCCOCCOc1cccc2c1C(=O)N(C1CCC(=O)NC1=O)C2=O)CC[C@H](CSc1ccccc1)Nc1ccc(S(=O)(=O)NC(=O)c2ccc(N3CCN(CC4=C(c5ccc(Cl)cc5)CCC(C)(C)C4)CC3)cc2)cc1S(=O)(=O)C(F)(F)F (stereo partly shown) [2a] | 0.0104 µM |  |
